According to ChEMBL document CHEMBL4715736, “Identification of anticancer agents based on the thieno[2,3-b]pyridine and 1H-pyrazole molecular scaffolds” (2016):

system: Malme-3M; experiment: Growth inhibition of human Malme-3M cells incubated for 48 hrs by sulforhodamine B assay; type: functional; details: not given
In short: (§1)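 NCI60 panel at the NCI Developmental Therapeutics Program. Only compounds active in the 10 µM screen went to dose-response testing. GI50, the concentration giving 50% of maximal inhibition of proliferation, and TGI, the concentration giving total growth inhibition, were derived from the dose-response curves.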

Structure (SMILES) | LC50 | TGI
Cc1cccc(NC(=O)c2sc3nc4c(cc3c2N)C(=O)CCC4)c1 | > 100 µM | ≥ 100 µM

system: LOX IMVI; experiment: Growth inhibition of human LOX IMVI cells assessed as cell growth at 0.01 uM incubated for 48 hrs by sulforhodamine B assay relative to control; type: functional; details: read-out: Activity

Structure (SMILES) | growth at 0.01 µM
Cc1cccc(NC(=O)c2sc3nc4c(cc3c2N)C(=O)CCC4)c1 | 97%

system: 786-0; experiment: Growth inhibition of human 786-0 cells assessed as cell growth at 0.01 uM incubated for 48 hrs by sulforhodamine B assay relative to control; type: functional; details: read-out: Activity
In short: (§2)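 NCI Developmental Therapeutics Program NCI60 panel. Compounds that were active in the 10 µM one-dose screen went on to dose–response testing. Growth at each concentration is expressed relative to untreated control (100%). GI50 (concentration giving 50% of maximal inhibition of proliferation) and TGI (concentration giving total growth inhibition) were derived from the curves.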

Structure (SMILES) | growth at 0.01 µM
Cc1cccc(NC(=O)c2sc3nc4c(cc3c2N)C(=O)CCC4)c1 | 88%

system: NCI-H460; experiment: Growth inhibition of human NCI-H460 cells incubated for 48 hrs by sulforhodamine B assay; type: functional; details: not given; in short: as §1

Structure (SMILES) | GI50 | LC50 | TGI
Cc1cccc(NC(=O)c2sc3nc4c(cc3c2N)C(=O)CCC4)c1 | 286 nM | > 100 µM | ≥ 100 µM

system: OVCAR-5; experiment: Growth inhibition of human OVCAR-5 cells assessed as cell growth at 0.01 uM incubated for 48 hrs by sulforhodamine B assay relative to control; type: functional; details: read-out: Activity

Structure (SMILES) | growth at 0.01 µM
Cc1cccc(NC(=O)c2sc3nc4c(cc3c2N)C(=O)CCC4)c1 | 96%

system: CAKI-1; experiment: Growth inhibition of human CAKI-1 cells assessed as cell growth at 0.1 uM incubated for 48 hrs by sulforhodamine B assay relative to control; type: functional; details: read-out: Activity; in short: as §2

Structure (SMILES) | growth at 0.1 µM
Cc1cccc(NC(=O)c2sc3nc4c(cc3c2N)C(=O)CCC4)c1 | 73%

system: SW-620; experiment: Growth inhibition of human SW-620 cells assessed as cell growth at 0.01 uM incubated for 48 hrs by sulforhodamine B assay relative to control; type: functional; details: read-out: Activity

Structure (SMILES) | growth at 0.01 µM
Cc1cccc(NC(=O)c2sc3nc4c(cc3c2N)C(=O)CCC4)c1 | 94%

system: SF-268; experiment: Growth inhibition of human SF-268 cells assessed as cell growth at 0.1 uM incubated for 48 hrs by sulforhodamine B assay relative to control; type: functional; details: read-out: Activity

Structure (SMILES) | growth at 0.1 µM
Cc1cccc(NC(=O)c2sc3nc4c(cc3c2N)C(=O)CCC4)c1 | 93%

system: NCI/ADR-RES; experiment: Growth inhibition of human NCI/ADR-RES cells assessed as cell growth at 0.1 uM incubated for 48 hrs by sulforhodamine B assay relative to control; type: functional; details: read-out: Activity

Structure (SMILES) | growth at 0.1 µM
Cc1cccc(NC(=O)c2sc3nc4c(cc3c2N)C(=O)CCC4)c1 | 69%

system: U-251; experiment: Growth inhibition of human U-251 cells assessed as cell growth at 1 uM incubated for 48 hrs by sulforhodamine B assay relative to control; type: functional; details: read-out: Activity

Structure (SMILES) | growth at 1 µM
Cc1cccc(NC(=O)c2sc3nc4c(cc3c2N)C(=O)CCC4)c1 | 17%

system: M14; experiment: Growth inhibition of human M14 cells assessed as cell growth at 0.1 uM incubated for 48 hrs by sulforhodamine B assay relative to control; type: functional; details: read-out: Activity

Structure (SMILES) | growth at 0.1 µM
Cc1cccc(NC(=O)c2sc3nc4c(cc3c2N)C(=O)CCC4)c1 | 60%

system: OVCAR-5; experiment: Growth inhibition of human OVCAR-5 cells assessed as cell growth at 100 uM incubated for 48 hrs by sulforhodamine B assay relative to control; type: functional; details: read-out: Activity

Structure (SMILES) | growth at 100 µM
Cc1cccc(NC(=O)c2sc3nc4c(cc3c2N)C(=O)CCC4)c1 | -20%

system: CAKI-1; experiment: Growth inhibition of human CAKI-1 cells assessed as cell growth at 0.01 uM incubated for 48 hrs by sulforhodamine B assay relative to control; type: functional; details: read-out: Activity; in short: as §2

Structure (SMILES) | growth at 0.01 µM
Cc1cccc(NC(=O)c2sc3nc4c(cc3c2N)C(=O)CCC4)c1 | 89%

system: U-251; experiment: Growth inhibition of human U-251 cells incubated for 48 hrs by sulforhodamine B assay; type: functional; details: not given
In short: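 NCI DTP 60-line human tumour panel. Dose-response curves were run only for ligands active in the initial 10 µM screen. GI50 (concentration giving 50% of maximal inhibition of proliferation) and TGI (concentration giving total growth inhibition) were derived from these curves.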

Structure (SMILES) | GI50 | LC50 (concentration killing 50% of cells) | TGI
Cc1cccc(NC(=O)c2sc3nc4c(cc3c2N)C(=O)CCC4)c1 | 261 nM | ≥ 100 µM | ≥ 100 µM

system: SN12C; experiment: Growth inhibition of human SN12C cells assessed as cell growth at 100 uM incubated for 48 hrs by sulforhodamine B assay relative to control; type: functional; details: read-out: Activity

Structure (SMILES) | growth at 100 µM
Cc1cccc(NC(=O)c2sc3nc4c(cc3c2N)C(=O)CCC4)c1 | -33%

system: Malme-3M; experiment: Growth inhibition of human Malme-3M cells assessed as cell growth at 0.1 uM incubated for 48 hrs by sulforhodamine B assay relative to control; type: functional; details: read-out: Activity

Structure (SMILES) | growth at 0.1 µM
Cc1cccc(NC(=O)c2sc3nc4c(cc3c2N)C(=O)CCC4)c1 | 64%

system: HOP-92; experiment: Growth inhibition of human HOP-92 cells incubated for 48 hrs by sulforhodamine B assay; type: functional; details: not given; in short: as §1

Structure (SMILES) | GI50 | LC50 (concentration killing 50% of the starting cells) | TGI
Cc1cccc(NC(=O)c2sc3nc4c(cc3c2N)C(=O)CCC4)c1 | 1000 nM | > 100 µM | ≥ 100 µM

system: SF-539; experiment: Growth inhibition of human SF-539 cells assessed as cell growth at 0.1 uM incubated for 48 hrs by sulforhodamine B assay relative to control; type: functional; details: read-out: Activity

Structure (SMILES) | growth at 0.1 µM
Cc1cccc(NC(=O)c2sc3nc4c(cc3c2N)C(=O)CCC4)c1 | 75%

system: HCC 2998; experiment: Growth inhibition of human HCC 2998 cells incubated for 48 hrs by sulforhodamine B assay; type: functional; details: not given

Structure (SMILES) | GI50 | TGI
Cc1cccc(NC(=O)c2sc3nc4c(cc3c2N)C(=O)CCC4)c1 | 383 nM | > 100 µM

same assay, conditions: read-out: LC50 (the source's name)

Structure (SMILES) | CC50
Cc1cccc(NC(=O)c2sc3nc4c(cc3c2N)C(=O)CCC4)c1 | > 100 µM

system: NCI-H460; experiment: Growth inhibition of human NCI-H460 cells assessed as cell growth at 0.01 uM incubated for 48 hrs by sulforhodamine B assay relative to control; type: functional; details: read-out: Activity

Structure (SMILES) | growth at 0.01 µM
Cc1cccc(NC(=O)c2sc3nc4c(cc3c2N)C(=O)CCC4)c1 | 104%

system: NCI-H322M; experiment: Growth inhibition of human NCI-H322M cells assessed as cell growth at 0.01 uM incubated for 48 hrs by sulforhodamine B assay relative to control; type: functional; details: read-out: Activity

Structure (SMILES) | growth at 0.01 µM
Cc1cccc(NC(=O)c2sc3nc4c(cc3c2N)C(=O)CCC4)c1 | 97%

system: TK-10; experiment: Growth inhibition of human TK-10 cells assessed as cell growth at 100 uM incubated for 48 hrs by sulforhodamine B assay relative to control; type: functional; details: read-out: Activity

Structure (SMILES) | growth at 100 µM
Cc1cccc(NC(=O)c2sc3nc4c(cc3c2N)C(=O)CCC4)c1 | -23%

system: DU-145; experiment: Growth inhibition of human DU-145 cells assessed as cell growth at 0.1 uM incubated for 48 hrs by sulforhodamine B assay relative to control; type: functional; details: read-out: Activity; in short: as §2

Structure (SMILES) | growth at 0.1 µM
Cc1cccc(NC(=O)c2sc3nc4c(cc3c2N)C(=O)CCC4)c1 | 89%

system: SNB-19; experiment: Growth inhibition of human SNB-19 cells assessed as cell growth at 0.01 uM incubated for 48 hrs by sulforhodamine B assay relative to control; type: functional; details: read-out: Activity

Structure (SMILES) | growth at 0.01 µM
Cc1cccc(NC(=O)c2sc3nc4c(cc3c2N)C(=O)CCC4)c1 | 94%

system: K562; experiment: Growth inhibition of human K562 cells assessed as cell growth at 1 uM incubated for 48 hrs by sulforhodamine B assay relative to control; type: functional; details: read-out: Activity

Structure (SMILES) | growth at 1 µM
Cc1cccc(NC(=O)c2sc3nc4c(cc3c2N)C(=O)CCC4)c1 | 21%

system: 786-0; experiment: Growth inhibition of human 786-0 cells assessed as cell growth at 0.1 uM incubated for 48 hrs by sulforhodamine B assay relative to control; type: functional; details: read-out: Activity; in short: as §2

Structure (SMILES) | growth at 0.1 µM
Cc1cccc(NC(=O)c2sc3nc4c(cc3c2N)C(=O)CCC4)c1 | 80%

system: SK-OV-3; experiment: Growth inhibition of human SK-OV-3 cells assessed as cell growth at 0.01 uM incubated for 48 hrs by sulforhodamine B assay relative to control; type: functional; details: read-out: Activity

Structure (SMILES) | growth at 0.01 µM
Cc1cccc(NC(=O)c2sc3nc4c(cc3c2N)C(=O)CCC4)c1 | 90%

system: UO-31; experiment: Growth inhibition of human UO-31 cells assessed as cell growth at 1 uM incubated for 48 hrs by sulforhodamine B assay relative to control; type: functional; details: read-out: Activity

Structure (SMILES) | growth at 1 µM
Cc1cccc(NC(=O)c2sc3nc4c(cc3c2N)C(=O)CCC4)c1 | 55%

system: Malme-3M; experiment: Growth inhibition of human Malme-3M cells assessed as cell growth at 100 uM incubated for 48 hrs by sulforhodamine B assay relative to control; type: functional; details: read-out: Activity

Structure (SMILES) | growth at 100 µM
Cc1cccc(NC(=O)c2sc3nc4c(cc3c2N)C(=O)CCC4)c1 | -16%

system: OVCAR-3; experiment: Growth inhibition of human OVCAR-3 cells assessed as cell growth at 1 uM incubated for 48 hrs by sulforhodamine B assay relative to control; type: functional; details: read-out: Activity

Structure (SMILES) | growth at 1 µM
Cc1cccc(NC(=O)c2sc3nc4c(cc3c2N)C(=O)CCC4)c1 | -7%

system: NCI-H226; experiment: Growth inhibition of human NCI-H226 cells assessed as cell growth at 1 uM incubated for 48 hrs by sulforhodamine B assay relative to control; type: functional; details: read-out: Activity

Structure (SMILES) | growth at 1 µM
Cc1cccc(NC(=O)c2sc3nc4c(cc3c2N)C(=O)CCC4)c1 | 57%

system: M14; experiment: Growth inhibition of human M14 cells incubated for 48 hrs by sulforhodamine B assay; type: functional; details: not given; in short: as §1

Structure (SMILES) | GI50 | LC50 (concentration killing 50% of cells) | TGI
Cc1cccc(NC(=O)c2sc3nc4c(cc3c2N)C(=O)CCC4)c1 | 165 nM | > 100 µM | ≥ 100 µM

system: NCI-H522; experiment: Growth inhibition of human NCI-H522 cells assessed as cell growth at 0.1 uM incubated for 48 hrs by sulforhodamine B assay relative to control; type: functional; details: read-out: Activity

Structure (SMILES) | growth at 0.1 µM
Cc1cccc(NC(=O)c2sc3nc4c(cc3c2N)C(=O)CCC4)c1 | 51%

system: UACC-62; experiment: Growth inhibition of human UACC-62 cells assessed as cell growth at 0.1 uM incubated for 48 hrs by sulforhodamine B assay relative to control; type: functional; details: read-out: Activity

Structure (SMILES) | growth at 0.1 µM
Cc1cccc(NC(=O)c2sc3nc4c(cc3c2N)C(=O)CCC4)c1 | 72%

system: SK-MEL-2; experiment: Growth inhibition of human SK-MEL-2 cells assessed as cell growth at 0.01 uM incubated for 48 hrs by sulforhodamine B assay relative to control; type: functional; details: read-out: Activity

Structure (SMILES) | growth at 0.01 µM
Cc1cccc(NC(=O)c2sc3nc4c(cc3c2N)C(=O)CCC4)c1 | 101%
